Laboratory results as given in the EternaBench riboswitch data.

System: MS2 coat protein
Test: apparent Kd, MS2 coat protein; higher = weaker binding; RNA-MaP array; FMN 200 µM where present
Summary of the method: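 The apparent Kd comes from binding curves fitted cluster by cluster, filtered, and summarised as a median. Those curves followed SNAP-549-labelled MS2 coat protein from 0.7 or 1.5 nM, doubling to 3 µM, on Illumina sequencing-chip clusters where stalled E. coli RNA polymerase had transcribed the designs, without and then with constant ligand. The buffer was 100 mM Tris-HCl pH 7.5, 80 mM KCl, 4 mM MgCl2, BSA, DTT, yeast tRNA and Tween-20, and green signal was normalised to red-channel RNA signal and control-cluster median Fmax.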

[1] = designed as: OFF switch for flavin mononucleotide, no ligand
[2] = ligand present: flavin mononucleotide, designed as: OFF switch for flavin mononucleotide
[3] = designed as: ON switch for flavin mononucleotide, no ligand
[4] = ligand present: flavin mononucleotide, designed as: ON switch for flavin mononucleotide

“GGUCUGCGAGGAUAUACAUGAGGAUCACCCAUGUGCGAGAUACUAGUGAGGUCGAUUGGUAGAAGGCGCGGACA” was tested, and the “apparent Kd” value [1] was 105 nM and the “apparent Kd” value [2] was 66.6 nM.

“UGUAUGGACAGAGGAUAUACGGCUAGGAGAUACUAGCCACUAUUCCUCACAUGAGGAUCACCCAUGUAGAAGGCUGUCCAUACU” was tested, and the “apparent Kd” value [1] was 17.2 nM and the “apparent Kd” value [2] was 120 nM.

With “UGACUAGCAAUGUAUCGAAAGAUCACAUGAGGAUCACCCAUGUAGGAUAUGAGCAGAAAAUCUGCUCAGAAGGACAUGCUAGUC” the “apparent Kd” value [1] was 5.88 nM and the “apparent Kd” value [2] was 6.04 nM.

In the case of “UAUAUAUAGUAAGGAUAUGUAUUAAUUUUAUGAACAGAAGGUACUGACAUGAGGAUCACCCAUGUUUUAGUGUGGGCAUGUAGA”, the “apparent Kd” value [1] is reported as 85.5 nM and the “apparent Kd” value [2] is reported as 122 nM.

“GGACAUGUCGUCUACAUGAGGAUCACCCAUGUCGAUAGACAUGAGGAUAUCGAUAAGAAUUGUAUCGAGAAGGUAUGUAGGUCC” was tested, and the “apparent Kd” value [3] was 18.7 nM and the “apparent Kd” value [4] was 24.9 nM.

In the case of “CAGUACUGAGGAUAUACAUGAGGAUCACCCAUGUGUUCCUUGUAGGAUAUGCGCAAAAGUAGAAGGCAGAAGGAGAUGUGCCUA”, the “apparent Kd” value [1] is reported as 6.59 nM and the “apparent Kd” value [2] is reported as 6.3 nM.

In the case of “GGUACUCAAAGAGUACCAAUUCGAACAUGAGGAUCACCCAUGUAGGAUAUGCUACUCAAAGAGUAGCAGAAGGACAUGUGCCUA”, the “apparent Kd” value [1] is reported as 15.6 nM and the “apparent Kd” value [2] is reported as 73.6 nM.

“GUCGGAAACGACAAAAGUAGCAUAGGAGAAGGUUCAUUAAACAUGAGGAUCACCCAUGUAAUUGGAAAGGAUAUCCUAUGCUAC” was tested, and the “apparent Kd” value [3] was 5.04 nM and the “apparent Kd” value [4] was 5.06 nM.

In the case of “GCUGCGCGAGGAUAUGCGGUUCGCGCUGUGGCCCGUGGCGGACAUGAGGAUCACCCAUGUAGAAGGCGUGCGGG”, the “apparent Kd” value [1] is reported as 13 nM and the “apparent Kd” value [2] is reported as 15.1 nM.

In the case of “CUUUUGUGAGGAUAUCAGUAGUAGAACAAUAGUACUACUACUGAGAAGGCACAUGAGGAUCACCCAUGUACCUC”, the “apparent Kd” value [1] is reported as 19.4 nM and the “apparent Kd” value [2] is reported as 69.7 nM.

For “UCUCGACAUGAGGAUCACCCAUGUCAGGAUAUUGUAUUGGAGGUUUUUUACCUUAUGGCAAGAAGGGAUGUGUG”, the “apparent Kd” value [1] was 20.6 nM and the “apparent Kd” value [2] was 21.6 nM.

For “AUCAGCUCGUCAGGAUAUACGUCCUGGUAAGAUCACAUGAGGAUCACCCAUGUAGAAGGGACGAGCUGAUAAGCACGAAAGUGC”, the “apparent Kd” value [1] was 18.6 nM and the “apparent Kd” value [2] was 81.6 nM.

With “GGAUGACAAAGUCAUCCUAAACGAACAUGAGGAUCACCCAUGUAGGAUAUGGUACUCAAAGAGUACCAGAAGGACAUGUGCCUU” the “apparent Kd” value [1] was 33.7 nM and the “apparent Kd” value [2] was 200 nM.

With “UAUAUAUAAUAUAUUAACAUGAGGAUCACCCAUGUCGCUAGACAGGAUAUAUUUUAUUUUUUUAAGUAGAAGGGUCAUAUAAUU” the “apparent Kd” value [3] was 63.7 nM and the “apparent Kd” value [4] was 86.1 nM.

In the case of “UAAUGUUAGCGAGGAUAUCGUUUAUUGAAGUUACGAGAAGGCGCUCUUCUUACAUGAGGAUCACCCAUGUCUGUUUUGCAUGAU”, the “apparent Kd” value [4] is reported as 51.9 nM.

In the case of “UGUCGGAACAGAGGAUAUUACAUGAGGAUCACCCAUGUAUGAACCAAUAGCUGGAAACAGCAAUGUAAGAAGGCUGCUCCGACA”, the “apparent Kd” value [1] is reported as 11.9 nM and the “apparent Kd” value [2] is reported as 147 nM.

“CCUUCACAUGAGGAUCACCCAUGUCCUAGUCCGUCAGGAUAUAGCCUGCAUCCGCUGUGGCUAGAAGGGACUGCUG” was tested, and the “apparent Kd” value [3] was 135 nM and the “apparent Kd” value [4] was 207 nM.

In the case of “UUGUUAGGGAGAGGAUAUUGACAUGAGGAUCACCCAUGUACUUGGGAGUGUUUACUGAAUUCUUACGAGAAGGCUUACAAAUUU”, the “apparent Kd” value [1] is reported as 165 nM and the “apparent Kd” value [2] is reported as 105 nM.

“AGUGAAUGUACAGGAUAUGCUGGACUUUGUCCAGCAGAAGGGUAUUAACAUGAGGAUCACCCAUGUUCAUUCACCAAAUUUAAU” was tested, and the “apparent Kd” value [3] was 38.8 nM and the “apparent Kd” value [4] was 8.3 nM.

For “CGGGUGGUCCUCCGGGAUUGGACACAGGAUAUCCGCGAGAACAUGAGGAUCACCCAUGUACAUGAGGAGAAGGGUGGACGAAGA”, the “apparent Kd” value [3] was 56.1 nM and the “apparent Kd” value [4] was 11.2 nM.

“CUCUCACAUGAGGAUCACCCAUGUCCACCUCCGUGAGGAUAUAGAUAAUAAAUACAUUUACUAGAAGGCGCAUCCC” was tested, and the “apparent Kd” value [3] was 285 nM and the “apparent Kd” value [4] was 298 nM.

For “GGUACUCAAAGAGUAUCAAUACGAACAUGAGGAUCACCCAUGUAGGAUAUGCUACUCAAAGAGUAGCAGAAGGACAUGUGCCUA”, the “apparent Kd” value [1] was 16.2 nM and the “apparent Kd” value [2] was 91.3 nM.

“CAGGUCUGAGGAUAUCCAUCUUCAUACAUGAGGAUCACCCAUGUUUACCUUUGGGUUUUCGGAGAAGGCAGUUUUU” was tested, and the “apparent Kd” value [1] was 273 nM and the “apparent Kd” value [2] was 370 nM.

For “CCUAAGGAGGUAGGAUAUUGUGUGGUGGCCGGGCUCCCACGGCGAGCGGCACAAGAAGGAUCCCUACAUGAGGAUCACCCAUGU”, the “apparent Kd” value [3] was 25.5 nM and the “apparent Kd” value [4] was 20.3 nM.

“CGCACUAAACAUGAGGAUCACCCAUGUAACUAAGAGCUAGUCAGAAGGCAUAAUUAGUGAAUUAAUGAGGAUAUGAAUAGUGCG” was tested, and the “apparent Kd” value [3] was 157 nM and the “apparent Kd” value [4] was 62.2 nM.

With “UUUGGGAGCACAGGAUAUGGCGCGUCGACCGCGCCAGAAGGGUGAUUCUGUUGGUGGCCACAUGAGGAUCACCCAUGUGCCUCC” the “apparent Kd” value [3] was 42.4 nM and the “apparent Kd” value [4] was 55.3 nM.

“UAACAAAUUGUCAGGAUAUCAGUCCCGGCCCAGAUUGAGAAGGGACAUGAGGAUCACCCAUGUAUGAUUCUCAG” was tested, and the “apparent Kd” value [2] was 114 nM.

For “CCUCCACAUGAGGAUCACCCAUGUCAGGAUAUCGUGUGUUUUUUUUCGGUCUUUCGUGCGAGAAGGGACGUCUG”, the “apparent Kd” value [1] was 27.4 nM and the “apparent Kd” value [2] was 29.9 nM.
